The sample as a whole holds a higher share of hits than the screen did.
HUVEC prolif 384 = inhibitors of HUVEC proliferation, primary screen, cell-based, 384-well; CellTiter-Glo luminescence, 72 h; stronger effect = lower value; 86,000 compounds, 1.1% hits; AID 648, 2007; viability, % at 10 µM (by protocol);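 active = viability at or below 30%; inactive = viability above 30%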
HCT116 bCat-KO = primary screen for growth suppressors in beta-catenin knockout HCT116 cells (colon tumor, human); AID 818, 2007; 140,000 compounds, 1.5% hits; HCT116 beta-catenin knockout viability, CellTiter-Glo, 60 h; stronger effect = lower value; viability, % at 10 µM;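 active = viability at or under a set limit, the compound median less 4 SD, cut at about 6% in these data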
HCT116 PTEN-null = growth suppression of PTEN-null HCT116, primary screen, cell-based, CellTiter-Glo; HCT116 PTEN-null viability, 60 h; stronger effect = lower value; viability, % at 10 µM; 140,000 compounds, 1.2% hits;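 active = viability at or below a set limit, 4 SD under the median of all tested compounds, cut at about 3.7% in these data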;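 note: PTEN knockout HCT116 line with beta catenin targeted HCT116 as companion control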
Lung fibro prol = antiproliferative effect on LL 47 fibroblasts – human, LL 47 cells, CellTiter-Glo luminescence, primary screen; LL 47 human lung fibroblast viability, ATP luminescence; stronger effect = lower value; viability, % at 10 µM; 85,000 compounds, 1.1% hits;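 active = viability at or below 50% in the single dose screen; inactive = viability above 50%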;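 note: compound exposure lasted 72 h before the ATP readout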
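Assay system: human lung fibroblast line LL 47, low passage. Input: 1,150 fibroblasts seeded per well. Times: overnight cell rest, 72 h compound treatment at 37 °C. Evaluation: % viability of median cell-only signal. Technique: luminescent ATP detection, CellTiter-Glo. Control set: cell-only wells, no compound.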
H69AR growth 86K = proliferation blockers of H69AR lung cancer cells, primary screen, cell-based, human, 86K library; H69AR lung tumor viability, ATP luminescence, 72 h; stronger effect = lower value; 85,000 compounds, 6% hits; viability, % at 10 µM;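 active = viability at or below 40%; inactive = viability above 40%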;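 note: multidrug resistant small cell line overexpressing MRP-1 efflux transporter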
Hits are given with their value; - = inactive; . = not tested or not shown.

SMILES	HUVEC prolif 384	HCT116 bCat-KO	HCT116 PTEN-null	Lung fibro prol	H69AR growth 86K
COc1ccc(N2C(=O)CC(Sc3nnc(-c4ccccc4)o3)C2=O)cc1 (centres undefined)	-	-	-	2.2	1.4
S=c1[nH]ncn1/N=C/c1cccc(Oc2ccccc2)c1	-	-	-	-	1.7
CC(C)CNc1nnnc2c1sc1nc(N3CCOCC3)c3c(c12)CC(C)(C)SC3	.	-	-	.	.
CC(=O)c1c(C)[nH]c(C(=O)CSc2nnc(-c3ccccc3)n2Cc2ccc3c(c2)OCO3)c1C	13	-	-	-	20
Cc1ccc(C2CC(=O)Nc3cc4c(cc32)OCCO4)s1 (centres undefined)	-	-	-	-	-
O=C(CCc1ccccc1)NC(NC(=S)Nc1ccc(Br)cc1)C(Cl)(Cl)Cl (centres undefined)	-	-	-	-	8.3
O=C(CSc1nc(-c2cccs2)cc(C(F)(F)F)n1)Nc1cc(OCC(F)(F)C(F)F)cc([N+](=O)[O-])c1	.	-	-	.	.
O=C(O)c1ccc2c(=O)n3c(nc2c1)/C(=C/c1cccc(Cl)c1Cl)CCCC3	.	-	-	.	.
Cc1ccc(-c2nnc(SCC(=O)N/N=C/c3ccc(C)s3)n2-c2ccc(C)cc2)cc1	.	-	-	.	.
CCCn1c(=N)n(CC(O)COc2cccc(C)c2)c2ccccc21 (centres undefined)	-	2.6	3.2	-	-
CC(c1ccccc1)N1CCn2c(nc3cc(NC(=O)NC4CCCCC4)ccc32)C1 (centres undefined)	-	-	-	-	-
CCOC(=O)CSc1nnc(CSc2nc3sc4c(c3c(=O)[nH]2)CCCC4)n1-c1ccccc1	-	-	-	-	-
CC1(C)Cc2c(C#N)c(NCc3ccco3)nc(-c3ccco3)c2CO1	-	-	-	-	20
N#Cc1ccccc1NC(=O)c1ccccc1OCC(=O)Nc1ccc2c(c1)oc1ccccc12	-	.	.	-	3.9
CCC(C)NC(=O)CSc1nc2c(sc(=S)n2Cc2ccco2)c(=O)n1-c1ccccc1 (centres undefined)	-	-	-	-	31.6
CCCc1[nH]nc2c1C(c1cn[nH]c1-c1ccc(F)cc1)C(C#N)=C(N)O2 (centres undefined)	-	-	-	-	31.9
CCCCCCc1cc2cc(C(=O)Nc3cccc(OC)c3)c(=O)oc2cc1O	.	5.3	-	.	.
Cc1cc(C)nc(/N=c2/ssnc2Cl)c1	-	-	-	-	20
CN(c1ccccc1)c1nc(-n2ccnc2)nc(-n2ccnc2)n1	-	-	-	-	32
O=C(Nc1ccc2nc(-c3cccs3)[nH]c2c1)c1cccs1	-	-	-	-	39.1
COc1cc2c(=O)n(Cc3ccco3)c(=O)n(CC(=O)c3ccc(Br)cc3)c2cc1OC	-	-	-	-	17
CCCCOCCCNS(=O)(=O)c1ccccc1	-	-	-	-	-
COC(=O)c1cc(N2C(=O)C3C(C2=O)C2(C)C=CC3(C)O2)ccc1Cl (centres undefined)	-	-	-	-	0.7
Cc1ccnc(NC(NC(=O)C(C)C)(C(F)(F)F)C(F)(F)F)c1	.	-	-	.	.
CCOC(=O)c1c(C)[nH]c(C(=O)OCC(=O)Nc2cc(Cl)ccc2OC)c1C	-	-	-	-	2.6
SMILES	HUVEC prolif 384	HCT116 bCat-KO	HCT116 PTEN-null	Lung fibro prol	H69AR growth 86K
Cn1c(=S)[nH]c2[nH]c(=O)cnc2c1=O	.	-	-	.	.
N#CC(Cc1ccccc1OC(F)F)c1nc2ccccc2[nH]1 (centres undefined)	.	-	-	.	.
COc1cc(CNn2cn[nH]c2=S)cc(Cl)c1OCc1ccccc1	.	-	-	.	.
Cc1ccc(C(=O)Nc2ccc3cn[nH]c3c2)cc1S(=O)(=O)N1CCCCC1	-	-	-	-	30
CCCCCCc1cc2cc(C(=O)Nc3ccc(OC)cc3)c(=O)oc2cc1O	.	-	-	.	.
COc1ccc(/C=C/C(=O)c2ccc(Cl)s2)cc1O	.	3.4	-	.	.
O=c1c2ccccc2sc2ccc(Cl)cc12	.	-	-	.	.
COC(=O)CSc1ccccc1C(=O)OC	-	-	-	-	-
O=C(c1ccco1)N1CCN(C/C=C/c2ccccc2)CC1	-	-	-	-	-
CN(C1CCCCC1)S(=O)(=O)c1cccc(C(=O)OCC(=O)NC2CCCc3ccccc32)c1 (centres undefined)	.	-	-	.	.
COc1c(OC(C)=O)ccc(/C=C/c2ccc3cccc(OC)c3n2)c1[N+](=O)[O-]	.	-	-	.	.
Cc1c(Cl)cccc1-n1c(SCC(=O)NCc2ccccc2Cl)nnc1-c1ccncc1	-	-	-	-	21.4
CCOC(=O)N1CCN(c2ncnc3c2oc2nc(C(C)C)c4c(c23)CCC4)CC1	23.6	-	-	-	-
COc1cccc(C(=O)/C=C/c2ccc(N3CCCCC3)c([N+](=O)[O-])c2)c1	.	3.1	2.9	.	.
COc1ccc(/C=N/n2cnc3c([nH]c4ccc(Br)cc43)c2=O)cc1CN1CCOCC1	23.0	-	-	8.7	3.7
O=c1oc2ccccc2c2c1C(c1ccc(Cl)cc1)Nc1ccc3ccccc3c1-2 (centres undefined)	.	-	-	.	.
COc1ccc(NC(=O)CCC2CCCCC2)cc1S(=O)(=O)N1CCCCC1	.	-	-	.	.
Cc1c(Cl)cccc1NC(=S)N1CCC(C(N)=O)(N2CCCCC2)CC1	.	-	-	.	.
Cc1cccc(C)c1NC(=O)c1sc(Cl)nc1C	.	-	-	.	.
CCn1c(=O)c(C(=O)Nc2cnccn2)c(O)c2ccccc21	-	.	.	-	-
CCc1c(C)nc2ncnn2c1N1CCC(C(=O)Nc2ccc(C)cc2)CC1	-	-	-	-	35.0
N=c1c2c(-c3ccccc3)c(-c3ccccc3)n(Cc3ccco3)c2ncn1CCN1CCOCC1	18	1.2	1.6	47	36
Cc1sc2ncnc(Sc3nnc4sc5ccccc5n34)c2c1C	-	-	-	-	35
COc1ccc(C(=O)NN/C(C)=C/C(=O)C(F)(F)C(F)(F)C(F)(F)F)cc1	.	-	-	.	.
O=C(Nc1cccnc1)c1ccc(COc2ccccc2Cl)o1	-	-	-	-	-
CC(C)(C)c1ccc(-c2nnc(SCC(=O)O)n2N)cc1	-	-	-	44	-
CCOc1ccc2[nH]c(=O)c(CN(Cc3ccccc3OC)C(=O)c3ccccc3)cc2c1	-	-	-	-	27
Nc1nc(SCc2ccccc2Cl)ns1	-	-	-	-	-

Compound activity deposited in PubChem BioAssay by SRMLSC.
